Assay outcomes: PubChem BioAssay, several laboratories
An excerpt weighted towards active compounds, which were near 29% of everything screened.
CYP2C19 activ: cytochrome P450 2C19 (human) activation; P33261; recombinant CYP2C19, luciferin-H EGE luminescence; stronger effect = higher value; 0 = fully inhibited enzyme, 1 = untreated enzyme; activation factor at 5 µM; 96,000 tested, under 10 active;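 active = activation factor of at least 2 at 5 µM in the primary screen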;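 also: 0 = wells with 2.5 mM tranylcypromine and 1 = vehicle-only wells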
Target sequence (P33261 whole entry, looked up): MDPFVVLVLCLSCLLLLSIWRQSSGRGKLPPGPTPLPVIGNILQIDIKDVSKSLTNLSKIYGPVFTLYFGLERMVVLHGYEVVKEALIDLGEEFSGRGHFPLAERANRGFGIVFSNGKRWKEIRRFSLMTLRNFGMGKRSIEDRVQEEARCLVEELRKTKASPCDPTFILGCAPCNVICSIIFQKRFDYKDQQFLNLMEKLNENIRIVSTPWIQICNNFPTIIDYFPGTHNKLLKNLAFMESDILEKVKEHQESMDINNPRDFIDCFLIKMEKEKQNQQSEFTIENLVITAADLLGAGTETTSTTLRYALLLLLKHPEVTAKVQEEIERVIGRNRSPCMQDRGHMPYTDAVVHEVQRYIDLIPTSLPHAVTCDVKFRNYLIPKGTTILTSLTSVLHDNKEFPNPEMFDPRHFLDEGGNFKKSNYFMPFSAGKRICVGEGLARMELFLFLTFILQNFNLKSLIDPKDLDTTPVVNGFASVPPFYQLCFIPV
CYP2C19 inhib: blocks human cytochrome P450 2C19 | inhibition, % at 5 µM | AID 778 | CYP2C19 Supersomes, luciferin-H EGE luminescence, 30 min | 96,000 compounds, 21% hits | P33261;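 active = CYP2C19 inhibition above a set limit at 5 µM in the primary screen, cut at about 50% in these data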;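 also: plate controls were negative control wells for no effect and 2.5 mM tranylcypromine positive control for full effect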
E coli WT exp: blocks growth of wild type E. coli BW25113. OD600 absorbance. growth inhibition, % at 100 µM. AID 710. 98,000 compounds, 0.15% hits;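 active = growth inhibition above about 50% at one test dose, limit read from the data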;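 also: growth measured after 20 h incubation at 37 °C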
CYP2C9 inhib: blocks human cytochrome P450 2C9 | P11712 | CYP2C9 Supersomes, luciferin-H conversion, luminescence | inhibition, % at 5 µM | 96,000 compounds, 20% hits;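 active = blocking of liver enzyme CYP2C9 beyond about 50% at 5 µM, limit read from the data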
CYP2C9 activ: activators of human CYP2C9; 96,000 compounds, 1.4% hits; P11712; activation factor at 5 µM; recombinant CYP2C9, luciferin-H conversion, luminescence; stronger effect = higher value; factor 1 = untreated enzyme, 0 = blocked;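 active = activation factor of 2 or more for CYP2C9 at a 5 µM dose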;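 also: 0 = sulfaphenazole-blocked wells and 1 = vehicle-only wells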
Ecoli tolC: blocks growth of E. coli BW25113 tolC mutant. OD615. growth inhibition, % at 10 µM (by protocol). 65,000 compounds, 2.2% hits;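 active = growth inhibition at or above a cutoff equal to the mean over every tested compound plus 3 SD, cut at about 60% in these data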;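 also: growth measured after 20 h incubation at 37 °C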
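Test system – E. coli BW25113 ΔtolC::kan, tolC deletion mutant strain · Detection – OD at 615 nm · Buffer or medium – LB with kanamycin 50 µg/mL · Times – 20 h compound exposure of bacteria at 37 °C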
Starred values were filed as active, the others as inactive; . = no result shown.

SMILES	CYP2C19 activ	CYP2C19 inhib	E coli WT exp	CYP2C9 inhib	CYP2C9 activ	Ecoli tolC
O=C(CS(=O)CC(=O)N(CC(=O)NC1CCCC1)C1CCCCC1)Nc1ccc(F)cc1 (stereo not given)	0.9	8	-10	57*	0.4	-3
Cc1cc(Cl)c(OCCCn2cncn2)c(Br)c1	0.1	94*	2	43	0.6	18
Cc1cc(C(=O)CN2C(=O)NC3(CCCCC3)C2=O)c(C)n1Cc1ccc2c(c1)OCO2	0.9	15	-2	25	0.8	9
C=C(C)CN=c1scc(C)n1/N=C/c1ccco1	0.1	88*	2	44	0.6	1
CCOC(=O)c1ccc(NC(=O)Nc2ccc3c(c2)OCCO3)cc1	.	.	3	.	.	18
Cc1cccc2cc(CN(CC3CCCO3)C(=O)c3ccco3)c(=O)[nH]c12 (stereo not given)	0.7	34	-2	12	0.9	-6
COC(=O)C1=C(C)OC(N)=C(C#N)C1c1c(C)nn(-c2ccccc2)c1Cl (stereo not given)	0	97*	13	96*	0	13
COCC(C)NC(=O)c1cc(-c2ccccc2OC)on1 (stereo not given)	1	-1	-1	-149	2.5*	-1
COc1cc(C2c3c(oc4ccc(C)cc4c3=O)C(=O)N2c2cc(C)ccn2)cc(OC)c1OC (stereo not given)	1	3	.	59*	0.4	-20
O=c1cc(NC2CCCCC2)c2ccccc2o1	0.4	60*	6	53*	0.5	.
O=C(NCC(=O)N(c1ccccc1)C(C(=O)NC1CCCCC1)c1ccncc1)c1ccco1 (stereo not given)	0.8	23	-3	22	0.8	3
O=C1CCCN1CC(CN1CCOCC1)Sc1nnnn1-c1ccccc1 (stereo not given)	0.7	27	6	-6	1.1	-16
O=C(O)CCc1nc(-c2cccs2)no1	1.2	-16	-2	-10	1.1	-6
O=C(NCc1ccc2c(c1)OCO2)c1ccc(C2SCC(=O)N2Cc2ccco2)cc1 (stereo not given)	0.3	67*	-4	98*	0	12
CCc1ccccc1N(CC(=O)NCc1ccco1)C(=O)c1snc(C(N)=O)c1N	0.1	95*	7	69*	0.3	20
CCC(C)NS(=O)(=O)c1ccc(S(=O)(=O)N(CC(=O)Nc2ccccc2)Cc2ccco2)cc1 (stereo not given)	0.7	29	-2	42	0.6	.
CC1=C(C(=O)NCc2ccccn2)C2(CCC(C)CC2)OC1=O (stereo not given)	0.2	77*	0	12	0.9	-4
O=C(Nc1ccc(F)cc1)c1cccnc1N1CCCCC1	0.2	75*	7	62*	0.4	.
COc1cc2c(cc1OC)C1(Nc3c-2c(C)nn3-c2ccccc2)C(=O)Nc2ccccc21 (stereo not given)	0.9	11	-6	66*	0.3	.
CSc1cccc(NC(=O)c2cnccn2)c1	0.9	8	8	-77	1.8	.
Cc1ccccc1OCC(=O)Nc1ccc2c(c1)COC2=O	0.8	24	0	26	0.7	-15
O=C(NC12CCC(O)C(SC1)/C2=N/O)c1ccccc1 (stereo not given)	1	-1	-3	-1	1	1
CC(C)(C)c1ccc(-c2nc(C#N)c(NCc3ccncc3)o2)cc1	0.8	25	2	67*	0.3	48
COc1cc(C=O)cc(OC)c1OS(=O)(=O)c1ccc(NC(C)=O)cc1	0.1	91*	9	-182	2.8*	.
CO/N=C(\Cn1ncc(NC2CCCCC2)c(Br)c1=O)c1ccc(Cl)cc1	0.9	7	-5	54*	0.5	.
SMILES	CYP2C19 activ	CYP2C19 inhib	E coli WT exp	CYP2C9 inhib	CYP2C9 activ	Ecoli tolC
Cc1cc(C)c(C)c(S(=O)(=O)NCC(=O)N2CCCC2)c1C	0.2	78*	5	-34	1.3	4
Cc1cccc(Sc2c(C=O)c3ccccc3n2C)c1	0.2	81*	-3	77*	0.2	.
O=C(N/N=C\c1cn(-c2ccccc2)nc1-c1ccccc1)c1ccc(Br)o1	0.7	28	-13	57*	0.4	.
c1ccc(-c2nc(NCc3cccnc3)c3ccccc3n2)cc1	0.7	28	18	65*	0.4	.
CCOc1cc(Br)ccc1S(=O)(=O)NCc1ccccc1	0.3	71*	11	-45	1.5	.
CCOc1ccc(NC(=O)CSc2nnc(C)n2CCCOC)cc1	0.7	27	5	9	0.9	-24
COc1ccc(-c2nnc(SCc3nnc(-c4ccc(Cl)cc4)o3)n2-c2ccccc2)cc1	0.6	36	-11	54*	0.5	15
O=C(CN1CCOCC1)Nc1cccc(Cl)c1Cl	0.2	78*	7	-30	1.3	-8
O=C(Cn1nc(C(F)(F)F)c2c1CCCCC2)N1CCOCC1	0.7	30	8	4	1	-5
COC(=O)CN(c1ccc2c(c1)OCO2)S(C)(=O)=O	0.5	46	-6	12	0.9	-15
CCOCCCn1c(=S)[nH]c2cc3c(cc2c1=O)OCO3	0.3	68*	-6	48	0.5	6
CCOC(=O)C1CCCN(C(=O)c2cn(C)c(=O)c3cc(OC)c(OC)cc23)C1 (stereo not given)	.	.	.	.	.	4
COc1cc(-c2nnc(COC(=O)c3c4c(nc5ccccc35)CCCC4)o2)cc(OC)c1OC	0.3	68*	-28	79*	0.2	.
Cc1ccc(S(=O)(=O)N2CCOCC2)cc1C(=O)OCC(=O)N1c2ccccc2NC(=O)C1(C)C	1.2	-17	-6	20	0.8	.
COc1ccccc1CNC(=O)CN1C(=O)C(C)N(c2ccc(C)cc2)C1=O (stereo not given)	0.8	19	14	10	0.9	-3
Cc1ccc2c(c1)C(C)CC(C)(C)N2C(=O)NC1CCCCC1 (stereo not given)	0.9	12	6	-38	1.4	.
CCc1ccc(NC(=O)C(C)Nc2ccc(S(=O)(=O)NC(C)=O)cc2)cc1 (stereo not given)	0.9	11	-8	10	0.9	-7
Cc1ccc(NCc2nnc(SCC(=O)c3ccccc3)n2Cc2ccco2)c(C)c1	0.2	84*	-7	81*	0.2	27
C=C(C)Cn1c(CCNC(=O)C(C)(C)C)nc2ccccc21	0.7	27	1	-2	1	3
COc1cc(Cl)c(C)cc1NC(=O)CCCN1C(=O)CCC1=O	0.7	31	4	8	0.9	.
COc1ccc(N=C2SC(C(N)=O)CC(=O)N2CCc2ccc(OC)c(OC)c2)cc1 (stereo not given)	0.4	64*	0	22	0.8	.
CCN(CC)C(=O)C1CCN(S(=O)(=O)c2ccc3oc4ccccc4c3c2)CC1	0.8	17	0	-75	1.8	16
CCC1(CC)C(=O)N(C)C(=O)NC1=NCc1ccccc1	0.9	12	-4	15	0.9	-15
CC(C)CCn1c(=O)c2ccccc2c2ccccc2c1=O	0.1	86*	1	80*	0.2	.
c1ccc(-c2cc3c(N4CCOCC4)ncnc3s2)cc1	0.2	79*	2	34	0.7	10
Cc1onc(-c2ccccc2Cl)c1C(=O)OCC(=O)Nc1ccc2c(c1)OCO2	0	99*	-17	88*	0.1	12
COc1ccc(CNC(=O)Nc2cccc3ccccc23)cc1	0.1	89*	-4	-36	1.4	.
